# Reference: ChEMBL document CHEMBL5724801, “EUbOPEN Chemogenomics Library - Multiplex” (2024)
# Values joined by “and” are separate entries in the source; they are usually repeats but may differ in a detail not shown here. Identical values can stand only once.
# System: HEK-293T
# Experiment: Multiplex assay against HEK293T
# Format: toxicity, cell-based
# Conditions: human, 12 h, 1 µM, compound concentration 1 uM
# Procedure, shortened: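 Phenotypes for tubulin, mitochondrial mass and membrane permeability are expressed as per cents of healthy-nucleus cells. Cells were stained live at seeding with Hoechst33342, BioTracker Green Microtubule Cytoskeleton Dye, MitoTracker Red and Annexin V Alexa Fluor 680, then imaged after compound addition on a CQ1 microscope at 37°C and 5% CO2. Machine-learning gating in CellPathfinder separated Hoechst high-intensity objects from normal cells, divided normal cells by nuclear state (healthy, pyknosed, fragmented) and divided pyknosed cells into mitotic or apoptotic.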
Structure (SMILES),Population Apoptotic (%),Population Fragmented Nuclei (%),Population Healthy Nuclei (%),Population Hoechst High Intensity Objects (%),Population Membrane Permeable-Phenotype (%),Population Mitochondria Different-Phenotype (%),Population Mitotic Cells (%),Population Normal (%),Population Pyknosed Nuclei (%),Total Cell Count
CC(C)[C@H](C(=O)Nc1ccc(C(=O)NO)cc1)c1ccccc1 [AR-42],11.9% and 3.88%,1.31% and 2.38%,54.83% and 20.83%,0% and 0.59%,0.95% and 0%,22.38% and 11.43%,88.1% and 96.12%,100% and 99.41%,43.86% and 76.79%,383 and 169
N#Cc1c(Oc2cccc(OS(=O)(=O)CCCC(F)(F)F)c2)cccc1C(F)(F)F,35% and 63%,4% and 6%,86% and 75%,5% and 11%,0%,46% and 60%,65% and 36%,94% and 88%,8% and 17%,490 and 349

# Same assay, conditions: human, 12 h, 1 µM, compound concentration 1 uM
row,Structure (SMILES),Population Tubulin-Different-Phenotype (%)
1,N#Cc1c(Oc2cccc(OS(=O)(=O)CCCC(F)(F)F)c2)cccc1C(F)(F)F,38% and 28%

# Same assay, conditions: human, 12 h, 10 µM, compound concentration 10 uM
Structure (SMILES),Population Apoptotic (%),Population Fragmented Nuclei (%),Population Hoechst High Intensity Objects (%),Population Membrane Permeable-Phenotype (%),Population Mitotic Cells (%),Population Normal (%),Population Pyknosed Nuclei (%),Population Tubulin-Different-Phenotype (%),Total Cell Count,Population Healthy Nuclei (%)
CC(C)[C@H](C(=O)Nc1ccc(C(=O)NO)cc1)c1ccccc1 [AR-42],11.02% and 12.75%,2.96% and 3.72%,0.37% and 0%,0% and 3.12%,88.98% and 87.25%,99.63% and 100%,43.7% and 79.26%,5.56% and 9.38%,271 and 188,
N#Cc1c(Oc2cccc(OS(=O)(=O)CCCC(F)(F)F)c2)cccc1C(F)(F)F,42% and 44%,8% and 6%,,0%,57% and 55%,89% and 59%,25% and 28%,65% and 58%,290 and 318,65% and 64%

# Same assay, conditions: human, 12 h, 10 µM, compound concentration 10 uM
row,Structure (SMILES),Population Mitochondria Different-Phenotype (%)
1,N#Cc1c(Oc2cccc(OS(=O)(=O)CCCC(F)(F)F)c2)cccc1C(F)(F)F,74% and 81%

# Same assay, conditions: human, 24 h, 1 µM, compound concentration 1 uM
Structure (SMILES),Population Apoptotic (%),Population Fragmented Nuclei (%),Population Healthy Nuclei (%),Population Hoechst High Intensity Objects (%),Population Membrane Permeable-Phenotype (%),Population Mitochondria Different-Phenotype (%),Population Mitotic Cells (%),Population Normal (%),Population Pyknosed Nuclei (%),Population Tubulin-Different-Phenotype (%)
CC(C)[C@H](C(=O)Nc1ccc(C(=O)NO)cc1)c1ccccc1 [AR-42],31.4% and 16.41%,3.26% and 2.2%,63.86% and 27.47%,0%,0.43% and 0%,22.55% and 10%,68.6% and 83.59%,100%,32.88% and 70.33%,18.3% and 14%
N#Cc1c(Oc2cccc(OS(=O)(=O)CCCC(F)(F)F)c2)cccc1C(F)(F)F,28% and 60%,10% and 8%,77% and 81%,3% and 9%,0%,34% and 48%,71% and 40%,96% and 90%,12% and 9%,26% and 20%

# Same assay, conditions: human, 24 h, 1 µM, compound concentration 1 uM
row,Structure (SMILES),Total Cell Count
1,CC(C)[C@H](C(=O)Nc1ccc(C(=O)NO)cc1)c1ccccc1 [AR-42],368 and 182
2,N#Cc1c(Oc2cccc(OS(=O)(=O)CCCC(F)(F)F)c2)cccc1C(F)(F)F,654 and 412

# Same assay, conditions: human, 24 h, 10 µM, compound concentration 10 uM
Structure (SMILES),Population Apoptotic (%),Population Fragmented Nuclei (%),Population Healthy Nuclei (%),Population Hoechst High Intensity Objects (%),Population Membrane Permeable-Phenotype (%),Population Mitochondria Different-Phenotype (%),Population Mitotic Cells (%),Population Normal (%),Population Pyknosed Nuclei (%),Population Tubulin-Different-Phenotype (%)
CC(C)[C@H](C(=O)Nc1ccc(C(=O)NO)cc1)c1ccccc1 [AR-42],25.32% and 20.83%,1.5% and 2.78%,68.8% and 30.56%,0% and 0.55%,1.09% and 1.82%,14.21% and 14.55%,74.68% and 79.17%,100% and 99.45%,29.7% and 66.67%,2.73% and 3.64%
N#Cc1c(Oc2cccc(OS(=O)(=O)CCCC(F)(F)F)c2)cccc1C(F)(F)F,43% and 45%,9% and 10%,77% and 61%,,0%,66% and 68%,56% and 54%,86% and 52%,13% and 27%,56% and 41%

# Same assay, conditions: human, 24 h, 10 µM, compound concentration 10 uM
row,Structure (SMILES),Total Cell Count
1,CC(C)[C@H](C(=O)Nc1ccc(C(=O)NO)cc1)c1ccccc1 [AR-42],266 and 181
2,N#Cc1c(Oc2cccc(OS(=O)(=O)CCCC(F)(F)F)c2)cccc1C(F)(F)F,338 and 312

# Same assay, conditions: human, 48 h, 1 µM, compound concentration 1 uM
Structure (SMILES),Population Apoptotic (%),Population Fragmented Nuclei (%),Population Healthy Nuclei (%),Population Hoechst High Intensity Objects (%),Population Membrane Permeable-Phenotype (%),Population Mitochondria Different-Phenotype (%),Population Mitotic Cells (%),Population Normal (%),Population Pyknosed Nuclei (%),Population Tubulin-Different-Phenotype (%)
CC(C)[C@H](C(=O)Nc1ccc(C(=O)NO)cc1)c1ccccc1 [AR-42],38.66% and 18.09%,3.58% and 2.58%,60.9% and 36.77%,1.18% and 0%,0.49% and 3.51%,58.33% and 29.82%,61.34% and 81.91%,98.82% and 100%,35.52% and 60.65%,21.57% and 47.37%
N#Cc1c(Oc2cccc(OS(=O)(=O)CCCC(F)(F)F)c2)cccc1C(F)(F)F,20% and 56%,13% and 12%,81% and 82%,1% and 5%,1% and 0%,21% and 23%,79% and 43%,98% and 94%,5%,15% and 13%

# Same assay, conditions: human, 48 h, 1 µM, compound concentration 1 uM
row,Structure (SMILES),Total Cell Count
1,CC(C)[C@H](C(=O)Nc1ccc(C(=O)NO)cc1)c1ccccc1 [AR-42],339 and 155
2,N#Cc1c(Oc2cccc(OS(=O)(=O)CCCC(F)(F)F)c2)cccc1C(F)(F)F,986 and 568

# Same assay, conditions: human, 48 h, 10 µM, compound concentration 10 uM
Structure (SMILES),Population Apoptotic (%),Population Fragmented Nuclei (%),Population Healthy Nuclei (%),Population Hoechst High Intensity Objects (%),Population Membrane Permeable-Phenotype (%),Population Mitochondria Different-Phenotype (%),Population Mitotic Cells (%),Population Normal (%),Population Pyknosed Nuclei (%),Population Tubulin-Different-Phenotype (%)
CC(C)[C@H](C(=O)Nc1ccc(C(=O)NO)cc1)c1ccccc1 [AR-42],22.22% and 36.27%,2.93% and 2.55%,66.95% and 32.48%,0.42% and 0%,5% and 3.92%,22.5% and 11.76%,77.78% and 63.73%,99.58% and 100%,30.13% and 64.97%,9.38% and 15.69%
N#Cc1c(Oc2cccc(OS(=O)(=O)CCCC(F)(F)F)c2)cccc1C(F)(F)F,44% and 58%,11%,78% and 69%,,0%,44% and 47%,55% and 41%,94% and 75%,10% and 18%,29% and 23%

# Same assay, conditions: human, 48 h, 10 µM, compound concentration 10 uM
row,Structure (SMILES),Total Cell Count
1,CC(C)[C@H](C(=O)Nc1ccc(C(=O)NO)cc1)c1ccccc1 [AR-42],240 and 157
2,N#Cc1c(Oc2cccc(OS(=O)(=O)CCCC(F)(F)F)c2)cccc1C(F)(F)F,464 and 363
